# From ChEMBL document CHEMBL3091462 (J Nat Prod, 2013)
# Calls of active or inactive are those of the source. No cut-off for these calls is given here.
# How the values were obtained:
# SW-620 [1] = test: Induction of apoptosis in human SW620 cells expressing p21 siRNA assessed as increase of expression of cleaved caspase-9 and caspase-3 at 10 uM after 24 hrs by immunoblotting; assay type: functional, cell-based
# In short: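 Cells transfected with 100 nM scrambled or p21 siRNA for 4 h, then grown 24 h in complete medium and treated with 10 μM for 24 h. p21, caspase-9/-3 and cleaved forms analysed by 15% SDS-PAGE immunoblot with densitometry. Means ± SD, three experiments in triplicate.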
# SW-620 [2] = test: Induction of apoptosis in human SW620 cells at 5 uM after 48 hrs using Annexin V-FITC and propidium iodide staining by flow cytometry (reference value: 3.8 +/- 2.1%); assay type: functional
# In short: (§1)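 Subconfluent cells in RPMI 1640 + 10% FBS treated with 0–10 μM for 48 h. Harvested cells incubated 10 min with FITC-annexin V/PI, then analysed by flow cytometry (488/525 nm for annexin V-FITC, 488/675 nm for PI). Reported as % apoptotic cells, means ± SD of three experiments in triplicate.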
# HCT-116 [3] = test: Cell cycle arrest in human HCT116 cells assessed as accumulation at G0/G1 phase at 0.5 uM after 48 hrs using propidium iodide staining by flow cytometry (reference value: 56.7 +/- 1.9%); assay type: functional
# SW-620 [4] = test: Effect on p27 expression in p53 deficient human SW620 cells at 0.5 to 10 uM after 24 hrs by immunoblotting; assay type: functional, cell-based
# HCT-116 [5] = test: Induction of apoptosis in human HCT116 cells at 5 uM after 48 hrs using Annexin V-FITC and propidium iodide staining by flow cytometry (reference value: 7.6 +/- 3%); assay type: functional; in short: as §1
# SW-620 [6] = test: Cell cycle arrest in human SW620 cells assessed as accumulation at S phase at 2 uM after 48 hrs using propidium iodide staining by flow cytometry (reference value: 43.1 +/- 1%); assay type: functional
# HCT-116 [7] = test: Cell cycle arrest in human HCT116 cells assessed as accumulation at S phase at 0.5 uM after 48 hrs using propidium iodide staining by flow cytometry (reference value: 36.3 +/- 1.7%); assay type: functional
# HCT-116 [8] = test: Cell cycle arrest in human HCT116 cells assessed as accumulation at G0/G1 phase at 5 uM after 48 hrs using propidium iodide staining by flow cytometry (reference value: 56.7 +/- 1.9%); assay type: functional
# SW-620 [9] = test: Cell cycle arrest in human SW620 cells assessed as accumulation at S phase at 5 uM after 48 hrs using propidium iodide staining by flow cytometry (reference value: 43.1 +/- 1%); assay type: functional
# SW-620 [10] = test: Antitumor activity against human SW620 cells xenografted in BALB/c-nude mouse assessed as reduction of tumor weight at 100 mg/kg, po administered every other day from day 2 to 21 (reference value: 417 mg); assay type: functional
# In short: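 Male BALB/c-nude mice; 2 × 10^6 tumour cells in 0.2 mL PBS injected intradermally into the flank on day 0, n = 10 per group. Oral dosing every other day for 3 weeks, starting 2 days after inoculation. Caliper tumour volume = (width)2 × length/2, measured periodically. Tumours excised and weighed at day 21. Means ± SE.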
# SW-620 [11] = test: Cell cycle arrest in human SW620 cells assessed as accumulation at G2/M phase at 2 uM after 48 hrs using propidium iodide staining by flow cytometry (reference value: 9.1 +/- 0.3%); assay type: functional
# SW-620 [12] = test: Cell cycle arrest in human SW620 cells assessed as accumulation at G0/G1 phase at 1 uM after 48 hrs using propidium iodide staining by flow cytometry (reference value: 47.8 +/- 1.2%); assay type: functional
# SW-620 [13] = test: Induction of apoptosis in human SW620 cells assessed as reduction of Bcl-2 protein expression at 0.5 to 10 uM after 24 hrs by immunoblotting; assay type: functional, cell-based
# In short: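 HCT-116 or SW-620 cells treated with 0–10 μM for 24 h, lysed, and run on 15% SDS-PAGE immunoblots. Probed for Bcl-2 (1:1000), Bax (1:500), caspase-9/-3 and their cleaved forms (1:1000), and β-actin (1:1000). Bands quantified by densitometry; means ± SD of three experiments in duplicate.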
# SW-620 [14] = test: Cell cycle arrest in human SW620 cells assessed as accumulation at G2/M phase at 0.5 uM after 48 hrs using propidium iodide staining by flow cytometry (reference value: 9.1 +/- 0.3%); assay type: functional
# SW-620 [15] = test: Effect on p57 expression in p53 deficient human SW620 cells at 0.5 to 10 uM after 24 hrs by immunoblotting; assay type: functional, cell-based
# SW-620 [16] = test: Cytotoxicity against human SW620 cells expressing p21 siRNA at 10 uM after 24 hrs by trypan blue staining; assay type: functional, cell-based
# In short: (§2)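 Cells plated at 5 × 10^4 per well and transfected with 100 nM scrambled or p21 siRNA in OPTI-MEM for 4 h. Complete RPMI medium was added and cells grown a further 24 h, then exposed to 10 μM for 24 h. Viability measured by direct count after trypan blue staining. Morphology viewed by phase-contrast at 200×. Means ± SD, three experiments in triplicate.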
# HCT-116 [17] = test: Cytotoxicity against human HCT116 cells at 0.1 to 10 uM; assay type: functional, cell-based; settings: TDE = time-dependent effect
# In short: (§3)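 Cells seeded at 10^5 per well in RPMI 1640/10% FBS at 37 °C. Subconfluent cells exposed to 0, 0.1, 0.5, 1, 2, 5 or 10 μM for 48 h, or to 10 μM for 24, 48 and 72 h; ethanol vehicle, at most 0.01% v/v final. Cells trypsinized and counted by hemocytometer. Viability as % of control, means ± SD, three experiments in triplicate.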
# SW-620 [18] = test: Induction of apoptosis in human SW620 cells expressing p21 siRNA assessed as change in cell morphology at 10 uM after 24 hrs by phase-contrast microscopic analysis; assay type: functional, cell-based; in short: as §2
# HCT-116 [19] = test: Cell cycle arrest in human HCT116 cells assessed as accumulation at G0/G1 phase at 10 uM after 48 hrs using propidium iodide staining by flow cytometry (reference value: 56.7 +/- 1.9%); assay type: functional
# SW-620 [20] = test: Cytotoxicity against human SW620 cells assessed as cell viability at 10 uM after 48 to 72 hrs; assay type: functional, cell-based; in short: as §3
# SW-620 [21] = test: Cell cycle arrest in human SW620 cells assessed as accumulation at G2/M phase at 10 uM after 48 hrs using propidium iodide staining by flow cytometry (reference value: 9.1 +/- 0.3%); assay type: functional
# SW-620 [22] = test: Cytotoxicity against human SW620 cells assessed as cell growth inhibition at 10 uM after 48 hrs; assay type: functional; settings: SW-620, 48 h, read-out: GI; in short: as §3
# HCT-116 [23] = test: Decrease of Cdk2 expression in human HCT116 cells after 24 hrs by immunoblotting; assay type: functional, cell-based
# In short: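 HCT-116 or SW-620 cells exposed to 0–10 μM for 24 h. Cells lysed in Tris/NaCl/EDTA/1% Triton X-100 buffer with protease and phosphatase inhibitors at 4 °C, protein measured by BCA. Lysates run on 10–12.5% SDS-PAGE and immunoblotted, ECL detection. Cdk2, cyclin A and cyclin E antibodies used at 1:500; β-actin as loading control.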
structure (smiles),measurement,setting,value
CC(C)c1cccc(=O)c(O)c1 [HINOKITIOL],Activity,SW-620 [1],inactive
same,Activity,SW-620 [2],53.1%
same,Activity,HCT-116 [3],56.5%
same,Activity,SW-620 [4],inactive
same,Activity,HCT-116 [5],15.6%
same,Activity,SW-620 [6],52.4%
same,Activity,HCT-116 [7],35.4%
same,Activity,HCT-116 [8],44.6%
same,Activity,SW-620 [9],51.9%
same,Activity,SW-620 [10],252 mg
same,Activity,SW-620 [11],4.5%
same,Activity,SW-620 [12],45.6%
same,Activity,SW-620 [13],Active
same,Activity,SW-620 [14],8.4%
same,Activity,SW-620 [15],inactive
same,Activity,SW-620 [16],inactive
same,Activity,HCT-116 [17],tde
same,Activity,SW-620 [18],inactive
same,Activity,HCT-116 [19],38.8%
same,Activity,SW-620 [20],Active
same,Activity,SW-620 [21],1.5%
same,inhibition of growth at 10 µM,SW-620 [22],63%
same,Activity,HCT-116 [23],Dose-dependent effect
